Source: PubChem BioAssay (Broad Institute)
Most compounds without a hit are left out; they make up all but 5.8% or so of the library.
T cruzi growth-1: T. cruzi proliferation inhibition | T. cruzi beta-gal in NIH3T3, GalScreen luminescence, 90 h | inhibition, % at 8.34 µM | 77,000 tested, 5.9% active | AID 624255;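 active = mean inhibition above about 93%, with at least 55% of replicates each passing it, limit read from the data, passing the limit was not always enough; inconclusive = only one of those two conditions holds; inactive = neither condition holds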
IDH1 mut inh: blocks human IDH1 R132H reductase activity; O75874; diaphorase/resazurin fluorescence, 60 min; inhibition, % at 10 µM; 70,000 tested, 0.18% active; AID 624101; in the data active = inhibition above about 34%; inconclusive = no clear call, values can overlap the other calls; inactive = below about 11%;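 note: 0% = DMSO and 100% = no enzyme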
GASC1 inh: KDM4C (human) demethylase inhibition. 96,000 tested, 0.15% active. inhibition, % at 12.5 µM. AID 720574. GST-KDM4C 2-372, H3K9me3 peptide, LANCE TR-FRET;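 active = mean replicate inhibition above about 25%, with at least 55% of replicates also reaching it, limit read from the data, passing the limit was not always enough; inconclusive = only one of those two conditions met; inactive = neither condition met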
Target sequence (Q9H3R0 2-372 limits assumed): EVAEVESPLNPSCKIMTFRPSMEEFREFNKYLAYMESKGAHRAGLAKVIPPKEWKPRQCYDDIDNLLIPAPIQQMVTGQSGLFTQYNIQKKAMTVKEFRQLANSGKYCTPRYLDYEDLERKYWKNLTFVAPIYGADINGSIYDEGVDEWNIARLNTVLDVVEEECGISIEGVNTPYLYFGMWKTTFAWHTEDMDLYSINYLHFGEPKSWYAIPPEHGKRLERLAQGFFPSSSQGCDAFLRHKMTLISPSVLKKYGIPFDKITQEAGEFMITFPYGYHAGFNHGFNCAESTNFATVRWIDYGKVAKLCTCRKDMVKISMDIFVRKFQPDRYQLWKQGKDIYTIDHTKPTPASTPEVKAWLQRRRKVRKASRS
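Test system – GST-tagged GASC-1 (JMJD2C) catalytic fragment, aa 2-372 · Medium – HEPES buffer, pH 7.5, plus ascorbate · Reagent – H3K9me3 peptide with Fe(II)/2OG · Compound – one test concentration per compound · Timing – 30 min reaction, 60 min detection, RT · Technique – TR-FRET with Eu antibody and ULight streptavidin, EDTA stop · Read-out basis – inhibition from TR-FRET ratio decrease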
Pf Dd2 inh: P. falciparum Dd2 growth inhibition; SYBR Green, 72 h; hits give low values; activity change, % at 10 µM; 94,000 tested, 2.3% active; AID 1159554; in the data active = activity change below about -80%; inconclusive = no clear call, values can overlap the other calls
T cruzi growth-2: inhibitors of T. cruzi proliferation; shares compounds with T cruzi growth-1; T. cruzi beta-gal in NIH3T3, GalScreen luminescence, 90 h; inhibition, % at 8.35 µM; 5,600 tested, 72% active; AID 651739;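 active = mean replicate inhibition above about 95% and at least 55% of replicates individually reaching it, limit read from the data; inconclusive = only one of the two criteria is met; inactive = neither criterion is met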
T cruzi growth-3: Trypanosoma cruzi proliferation inhibition; T. cruzi beta-gal in NIH3T3, GalScreen luminescence, 90 h; inhibition, % at 2.09 µM; 5,600 tested, 21% active; shares compounds with T cruzi growth-1;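 active = mean inhibition above about 95%, with at least 55% of replicates also reaching it, limit read from the data; inconclusive = meets just one of the two conditions; inactive = meets neither condition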;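 note: plate controls were neutral control median for no effect and positive control median for full effect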
3T3 cytotox: cytotoxicity in mouse NIH/3T3 fibroblasts. shares compounds with T cruzi growth-1. NIH/3T3 viability, CellTiter-Glo ATP luminescence, 90 h. cytotoxicity (signal decrease), % at 8.35 µM. 5,600 tested, 14% active. AID 651742;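 active = mean signal decrease across replicates above about 35% based on untreated-well scatter, with enough replicates individually passing, limit read from the data; inconclusive = no rule stated though some were filed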;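 note: 0% = median of neutral control wells and 100% = median of positive control wells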
NIH3T3 tox 2: kills mouse NIH/3T3 fibroblasts. shares compounds with T cruzi growth-1. NIH/3T3 viability, CellTiter-Glo ATP luminescence, 90 h. inhibition, % at 24.9 µM. 5,600 tested, 56% active. AID 651744;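 active = mean loss of cell viability signal at or above a set limit, and enough replicates individually reaching it; inconclusive = meets only the mean limit or only the replicate share; inactive = meets neither condition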;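 note: 0% = median of neutral control wells and 100% = median of positive control wells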
The depositor's hits bear a star; ? = inconclusive; . = not tested or not shown.

SMILES	T cruzi growth-1	IDH1 mut inh	GASC1 inh	Pf Dd2 inh	T cruzi growth-2	T cruzi growth-3	3T3 cytotox	NIH3T3 tox 2
COc1ccc(NC(=O)Nc2ccc3c(c2)C(=O)N([C@H](C)CO)C[C@H](C)[C@H](CN(C)Cc2ccc(C(F)(F)F)cc2)OCCCC[C@@H](C)O3)cc1	84	.	-1	-25	.	.	.	.
Cc1ccc(S(=O)(=O)Nc2ccc3c(c2)C(=O)N([C@H](C)CO)C[C@@H](C)[C@H](CN(C)S(=O)(=O)c2ccc(Cl)cc2)OCCCC[C@H](C)O3)cc1	.	-1	-2	-69	.	.	.	.
COc1ccccc1-c1ccc2c(c1)O[C@@H](CN(C)S(=O)(=O)c1ccc(F)cc1)[C@H](C)CN([C@@H](C)CO)S2(=O)=O	108*	0	-1	-82*	109*	79	27	?
NC(=O)CN(Cc1ccc(F)cc1)S(=O)(=O)c1ccc(Cl)cc1	.	0	.	.	.	.	.	.
CO[C@@H]1CN(C)C(=O)c2ccc(NC(=O)c3nc4ccccc4s3)cc2OC[C@H](C)N(Cc2cccnc2)C[C@H]1C	69	.	-3	-53	.	.	.	.
N#Cc1ccc(-c2ccc([C@@H]3[C@H]4CN(S(=O)(=O)c5ccccc5)CCCCN4[C@H]3CO)cc2)cc1	101*	.	-1	-12	103*	46	23	29*
COCC(=O)N1CC[C@@H]2[C@@H](CO)N(C)c3ccc(-c4cccc(F)c4)cc3[C@@H]21	?	.	2	18	106*	56	4	6
CCCC#Cc1ccc2c(c1)O[C@H](CN(C)Cc1cccnc1)[C@@H](C)CN([C@@H](C)CO)S2(=O)=O	128*	9	0	-58	102*	104*	43*	104*
C[C@@H]1CN([C@H](C)CO)C(=O)Cc2cc(NS(=O)(=O)c3ccc(Cl)cc3)ccc2O[C@@H]1CN(C)Cc1ccc2c(c1)OCO2	99*	.	1	20	106*	38	?	42*
COc1cccc(S(=O)(=O)N2CCCCN3[C@H](CO)[C@@H](c4ccc(-c5cncnc5)cc4)[C@H]3C2)c1	54	.	-1	-2	.	.	.	.
C[C@H](CO)N1C[C@H](C)[C@H](CN(C)S(=O)(=O)c2ccc(F)cc2)Oc2cc(Br)ccc2S1(=O)=O	98*	-6	-2	-7	100*	29	33	65*
N#C[C@@H]1[C@H](c2ccc(C#CC3CCCCC3)cc2)[C@@H](CO)N1C(=O)Cc1ccccn1	99*	.	0	-76	96*	103*	2	99*
Cc1ccc2nc(-c3ccc(NC(=O)C(C)Oc4ccc5c(C)cc(=O)oc5c4)cc3)sc2c1 (configuration not stated)	.	0	.	.	.	.	.	.
CCC(=O)Nc1ccc2c(c1)OC[C@@H](C)N(CCc1ccccc1)C[C@H](C)[C@@H](OC)CN(C)C2=O	58	0	1	-34	.	.	.	.
CC(C)N(Cc1nc(-c2ccccc2)no1)S(=O)(=O)c1ccccc1[N+](=O)[O-]	.	0	.	.	.	.	.	.
COc1cccc(NC(=O)CN(C)S(=O)(=O)c2ccc3ccccc3c2)c1	.	-1	.	.	.	.	.	.
COc1ccc(S(=O)(=O)N(C)C[C@H]2OCCCC[C@H](C)Oc3ccc(NC(=O)Nc4ccccc4)cc3C(=O)N([C@@H](C)CO)C[C@@H]2C)cc1	105*	4	7	-76	110*	67	18	8
CCc1nc(N2[C@@H](C#N)[C@H](c3ccccc3-c3ccccc3F)[C@@H]2CO)sc1C	.	.	-3	23	.	.	.	.
CN1c2ccc(C#Cc3cccnc3)cc2[C@@H]2[C@@H](CCN2C(=O)C2CCCCC2)[C@H]1CO	119*	.	1	-42	110*	57	41*	42*
C[C@H]1CN([C@@H](C)CO)C(=O)Cc2cc(NC(=O)c3ccncc3)ccc2O[C@@H]1CN(C)Cc1ccc(-c2ccccc2)cc1	81	1	0	-36	.	.	.	.
COc1ccc(-c2cc(C(F)(F)F)nc(SCC(=O)N(C)c3ccccc3)n2)cc1OC	.	0	.	.	.	.	.	.
Cc1sc(NC(=O)c2cc(-c3cccnc3)nc3ccccc23)c(C(=O)NC2CCCCC2)c1C	.	0	.	.	.	.	.	.
O=C(C[C@@H]1CC[C@@H]2[C@H](COC[C@@H](O)CN2S(=O)(=O)c2ccccc2)O1)NCc1ccc(-c2ccccc2)cc1	105*	.	-8	-90*	105*	43	-1	13
N#C[C@@H]1[C@@H](c2ccc(-c3cccc(F)c3)cc2)[C@H](CO)N1C(=O)c1cccnc1	51	.	-1	3	.	.	.	.
COc1cccc(S(=O)(=O)N2CCCCN3[C@H](CO)[C@H](c4ccc(-c5ccncc5)cc4)[C@@H]3C2)c1	113*	.	-1	-12	109*	104*	-27	10
SMILES	T cruzi growth-1	IDH1 mut inh	GASC1 inh	Pf Dd2 inh	T cruzi growth-2	T cruzi growth-3	3T3 cytotox	NIH3T3 tox 2
COc1ccc(S(=O)(=O)N(C)C[C@H]2OCCCC[C@@H](C)Oc3ccc(NS(=O)(=O)c4ccc(F)cc4)cc3C(=O)N([C@H](C)CO)C[C@H]2C)cc1	114*	0	-2	-74	106*	75	-17	-17
Cc1ccc(S(=O)(=O)Nc2ccc3c(c2)C(=O)N([C@@H](C)CO)C[C@@H](C)[C@@H](CN(C)C(=O)NC2CCCCC2)OCCCC[C@@H](C)O3)cc1	101*	0	-1	-11	99*	71	-21	31
O=C(C[C@@H]1CC[C@@H]2[C@H](COC[C@H](O)CN2Cc2ccc(Oc3ccccc3)cc2)O1)N1CCN(c2ccccc2)CC1	115*	.	0	-70	88	70	4	104*
O=C(C[C@H]1CC[C@@H]2[C@H](COC[C@H](O)CN2C(=O)Nc2ccc(Cl)c(Cl)c2)O1)NCc1ccc(F)cc1	39	.	3	2	.	.	.	.
O=C(Nc1ccccc1C(=O)NCCOc1ccccc1)c1ccc(Cl)cc1	.	0	.	.	.	.	.	.
C[C@@H]1CN([C@@H](C)CO)S(=O)(=O)c2ccc(C3=CCCCC3)cc2O[C@@H]1CN(C)C(=O)C1CCCCC1	119*	.	9	12	105*	93	34	106*
C[C@H](CO)N1C[C@H](C)[C@@H](CN(C)C(=O)Nc2ccc3c(c2)OCO3)Oc2cc(C3=CCCC3)ccc2S1(=O)=O	114*	0	0	-47	96*	45	-1	17
COc1ccc(-c2c(C#N)c(SCC(N)=O)nc(C)c2C(=O)Nc2ccccc2)cc1	.	0	.	.	.	.	.	.
C[C@H](CO)N1C[C@H](C)[C@H](CN(C)Cc2ccncc2)Oc2ncc(/C=C/c3ccccc3)cc2C1=O	61	0	0	-14	.	.	.	.
COc1ccc(S(=O)(=O)N(C)C[C@H]2OCCCC[C@@H](C)Oc3ccc(NS(=O)(=O)c4cn(C)cn4)cc3C(=O)N([C@@H](C)CO)C[C@H]2C)cc1	103*	.	-1	-48	107*	33	-27	-14
